Measurements taken from article PMC3972761 (Chemistry & biology, 2008).
pIC50: −log10 of the molar value. Marks after values point to notes of the source that are not given here.

Columns and labels:
purified hMGL = target: T1, purified hMGL (Homo sapiens, UniProt Q99685); experiment: Inhibition of purified hMGL at fixed inhibitor:hMGL molar ratios; assay type: biochemical; conditions: for hMGL Inhibition (%) 10 min: 50 μM AHMMCE, 1 hr preincubation
T1 sequence (Q99685 1-303): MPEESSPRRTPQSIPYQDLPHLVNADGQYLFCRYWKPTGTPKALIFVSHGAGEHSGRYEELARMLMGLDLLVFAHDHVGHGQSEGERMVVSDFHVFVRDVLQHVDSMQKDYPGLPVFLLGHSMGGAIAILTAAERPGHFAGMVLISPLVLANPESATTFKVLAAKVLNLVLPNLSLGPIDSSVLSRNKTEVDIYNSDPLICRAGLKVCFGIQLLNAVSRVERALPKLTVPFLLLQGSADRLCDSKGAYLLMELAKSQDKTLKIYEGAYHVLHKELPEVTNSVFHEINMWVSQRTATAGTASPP

[1] = target: T2, hMGL (recombinant hexa-histidine-tagged human MGL) (Homo sapiens, UniProt Q99685); experiment: Fluorescence-based AHMMCE hydrolysis assay, E. coli lysate containing hMGL; assay type: biochemical; conditions: for hMGL inhibition potency (in words): E. coli lysate containing hMGL, 3-hr incubation, AHMMCE
T2 sequence (Q99685 1-303): T1 sequence (Q99685 1-303)
Outline: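 Test compound was preincubated 15 min at room temperature with E. coli lysate containing hMGL (175 ng total protein) in 50 mM Tris-HCl pH 7.4 with 8% DMSO. AHMMCE was then added (20 μM final) and fluorescence (360/460 nm) read every 15 min for 3 hr. HMC formed at 2 h was quantified against an HMC standard curve, and IC50 was fitted by nonlinear regression.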

hMGL cysteine residues = target: T3, hMGL cysteine residues (Homo sapiens, UniProt Q99685); experiment: MALDI-TOF MS of tryptic digest of NAM-treated hMGL; conditions: for Relative Alkylation of Cys39: percent alkylation of Cys39 relative to Cys208
T3 sequence (Q99685 1-303): T1 sequence (Q99685 1-303)
Outline: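 Purified His-tagged hMGL (3 μM) was incubated 1 hr at room temperature in 10 mM Tris-HCl pH 8.0 with test compound at set molar ratios. It was desalted into 50 mM ammonium bicarbonate with 0.02% CYMAL, pH 8.0, then trypsin-digested overnight, either directly or after DTT (17 mM, 30 min) and iodoacetamide (55 mM, 1 hr, dark). Digests were analysed by MALDI-TOF MS with CHCA matrix.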

recombinant MGL = conditions: read-out: IC50, recombinant MGL; time-dependent; ref Alexander and Cravatt, 2006; cited from earlier work
[2] = inhibitor:hMGL molar ratio 3.3:1
[3] = inhibitor:hMGL molar ratio 8.3:1

Compound	hMGL Inhibition (%) 10 min (purified hMGL; inhibitor:hMGL molar ratio 1:1)	hMGL Inhibition (%) 10 min (purified hMGL; [2])	hMGL Inhibition (%) 10 min (purified hMGL; [3])	hMGL inhibition potency (in words) [1]	further results
CCCCC/C=C\C/C=C\C/C=C\C/C=C\CCCCN1C(=O)C=CC1=O [NAM, N-arachidonylmaleimide]	51%	80%	82%	markedly less potent	hMGL Inhibition (%) 10 min (purified hMGL; inhibitor:hMGL molar ratio 33:1): 84%; hMGL inhibition achieved with partial alkylation of Cys215 and/or Cys249 (purified hMGL; molar ratio not stated at the place): ~ 80%; extent of hMGL inhibition at large molar excesses ([1]; large molar NAM excesses (Figure 1C)): completely; Relative Alkylation of Cys208 (hMGL cysteine residues; NAM:hMGL ratio 8.3:1): 0%; Relative Alkylation of Cys39 (hMGL cysteine residues; NAM:hMGL ratio 8.3:1): 0%; Relative Alkylation of Cys39 (hMGL cysteine residues; NAM:hMGL ratio 33:1): 100% ^(a); Relative Alkylation of Cys208 (hMGL cysteine residues; NAM:hMGL ratio 33:1, relative to Cys39/Cys208 pair): 0% ^(a)
CN(C)C(=O)n1nnc(Cc2ccc(-c3ccccc3)cc2)n1 [AM6701, 5-((biphenyl-4-yl)methyl)-N,N-dimethyl-2H-tetrazole-2-carboxamide]	72%	85%	91%	–	–
CN(C)C(=O)n1nnnc1Cc1ccc(-c2ccccc2)cc1 [AM6702, 5-((biphenyl-4-yl)methyl)-N,N-dimethyl-1H-tetrazole-1-carboxamide]	–	–	–	nM range	–
LY2183240	–	–	–	–	pIC50 (recombinant MGL): ~8.28
